Measured values taken from ChEMBL document CHEMBL1157817, “2-aminoimidazole amino acids as inhibitors of the binuclear manganese metalloenzyme human arginase I” (J Med Chem, 2010).
pIC50, pKd, pKi: −log10 of the molar value. The source made the active and inactive calls. The rule behind the calls is not given here.

Tests used:
[1] = target: T1, Arginase-1 (Homo sapiens, UniProt P05089); test: Inhibition of human recombinant full length arginase 1 expressed in Escherichia coli BL21(DE3) by fixed point assay
T1 sequence (P05089 whole entry): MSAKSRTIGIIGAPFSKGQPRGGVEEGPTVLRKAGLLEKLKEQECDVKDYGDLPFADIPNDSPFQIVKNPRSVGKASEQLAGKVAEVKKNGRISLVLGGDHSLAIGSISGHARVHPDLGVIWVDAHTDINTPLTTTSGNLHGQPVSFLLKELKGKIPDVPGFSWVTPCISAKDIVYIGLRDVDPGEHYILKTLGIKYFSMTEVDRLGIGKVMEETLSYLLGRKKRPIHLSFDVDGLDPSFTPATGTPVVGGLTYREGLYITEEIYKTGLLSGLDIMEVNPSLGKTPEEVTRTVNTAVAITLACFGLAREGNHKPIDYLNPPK

[2] = target: T1, Arginase-1; test: Inhibition of human recombinant full length arginase 1 expressed in Escherichia coli BL21(DE3) by surface plasmon resonance assay
[3] = target: T2, Nitric oxide synthase, inducible (Mus musculus, UniProt P29477); test: Inhibition of mouse recombinant iNOS
T2 sequence (P29477 whole entry): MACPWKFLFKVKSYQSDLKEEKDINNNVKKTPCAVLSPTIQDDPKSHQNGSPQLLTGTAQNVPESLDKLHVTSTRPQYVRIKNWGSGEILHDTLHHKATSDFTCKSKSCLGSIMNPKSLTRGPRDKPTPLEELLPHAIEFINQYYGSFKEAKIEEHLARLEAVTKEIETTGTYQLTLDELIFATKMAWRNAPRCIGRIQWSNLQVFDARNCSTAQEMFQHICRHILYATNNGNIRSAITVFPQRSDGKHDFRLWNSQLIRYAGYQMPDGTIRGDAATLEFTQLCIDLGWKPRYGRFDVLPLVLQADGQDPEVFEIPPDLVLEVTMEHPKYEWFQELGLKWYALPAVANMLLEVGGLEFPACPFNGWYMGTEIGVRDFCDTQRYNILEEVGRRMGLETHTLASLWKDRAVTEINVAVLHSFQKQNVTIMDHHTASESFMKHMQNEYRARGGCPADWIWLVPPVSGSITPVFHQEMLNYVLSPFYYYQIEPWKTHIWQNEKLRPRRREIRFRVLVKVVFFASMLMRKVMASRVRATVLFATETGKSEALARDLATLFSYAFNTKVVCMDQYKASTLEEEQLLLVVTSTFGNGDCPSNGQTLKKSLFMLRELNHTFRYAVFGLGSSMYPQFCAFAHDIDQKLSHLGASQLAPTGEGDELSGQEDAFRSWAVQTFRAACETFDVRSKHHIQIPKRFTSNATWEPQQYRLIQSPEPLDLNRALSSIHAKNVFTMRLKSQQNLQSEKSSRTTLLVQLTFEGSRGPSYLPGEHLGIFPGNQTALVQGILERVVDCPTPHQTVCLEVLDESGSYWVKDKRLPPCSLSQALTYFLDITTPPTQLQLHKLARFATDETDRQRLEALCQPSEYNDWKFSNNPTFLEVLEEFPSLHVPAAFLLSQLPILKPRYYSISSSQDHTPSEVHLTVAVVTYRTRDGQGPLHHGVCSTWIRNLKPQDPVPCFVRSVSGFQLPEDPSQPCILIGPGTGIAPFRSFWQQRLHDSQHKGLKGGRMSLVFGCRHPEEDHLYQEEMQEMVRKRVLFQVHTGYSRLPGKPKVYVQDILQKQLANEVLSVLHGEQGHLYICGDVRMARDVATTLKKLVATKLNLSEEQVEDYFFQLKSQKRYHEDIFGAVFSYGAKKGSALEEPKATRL

[4] = test system: Mus musculus; test: Antiinflammatory activity in ovalbumin-sensitized and challenged BALB/c mouse model assessed as attenuation of methacholine-induced increase in central airways responsiveness at 85 ug/g administered via nebulization 24 hrs after ovalbumin challenge measured after 15 mins; format: functional, organism-based
How it was run: (§1)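 Mice OVA-sensitized, then nebulized 6% OVA in PBS (or PBS alone) 25 min/day on days 14–20. Day 21, 24 h after last challenge: ketamine 50 mg/kg plus xylazine 10 mg/kg, intubated, ventilator-based resistance measured. Baseline resistance re-measured 15 min after drug. Then nebulized methacholine (0–100 mg/mL in PBS) dose-response via ventilator circuit. Maximum R and RN read; means ± SE, n = 12/group.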

[5] = test system: Mus musculus; test: Antiinflammatory activity in ovalbumin-sensitized and challenged BALB/c mouse model assessed as attenuation of methacholine-induced maximum total lung resistance at 85 ug/g administered via nebulization 24 hrs after ovalbumin challenge measured after 15 mins; format: functional, organism-based; how it was run: as §1
[6] = target: Nitric oxide synthase 1 (Rattus norvegicus, UniProt P29476); test: Inhibition rat recombinant nNOS
Nitric oxide synthase 1, sequence (P29476 whole entry): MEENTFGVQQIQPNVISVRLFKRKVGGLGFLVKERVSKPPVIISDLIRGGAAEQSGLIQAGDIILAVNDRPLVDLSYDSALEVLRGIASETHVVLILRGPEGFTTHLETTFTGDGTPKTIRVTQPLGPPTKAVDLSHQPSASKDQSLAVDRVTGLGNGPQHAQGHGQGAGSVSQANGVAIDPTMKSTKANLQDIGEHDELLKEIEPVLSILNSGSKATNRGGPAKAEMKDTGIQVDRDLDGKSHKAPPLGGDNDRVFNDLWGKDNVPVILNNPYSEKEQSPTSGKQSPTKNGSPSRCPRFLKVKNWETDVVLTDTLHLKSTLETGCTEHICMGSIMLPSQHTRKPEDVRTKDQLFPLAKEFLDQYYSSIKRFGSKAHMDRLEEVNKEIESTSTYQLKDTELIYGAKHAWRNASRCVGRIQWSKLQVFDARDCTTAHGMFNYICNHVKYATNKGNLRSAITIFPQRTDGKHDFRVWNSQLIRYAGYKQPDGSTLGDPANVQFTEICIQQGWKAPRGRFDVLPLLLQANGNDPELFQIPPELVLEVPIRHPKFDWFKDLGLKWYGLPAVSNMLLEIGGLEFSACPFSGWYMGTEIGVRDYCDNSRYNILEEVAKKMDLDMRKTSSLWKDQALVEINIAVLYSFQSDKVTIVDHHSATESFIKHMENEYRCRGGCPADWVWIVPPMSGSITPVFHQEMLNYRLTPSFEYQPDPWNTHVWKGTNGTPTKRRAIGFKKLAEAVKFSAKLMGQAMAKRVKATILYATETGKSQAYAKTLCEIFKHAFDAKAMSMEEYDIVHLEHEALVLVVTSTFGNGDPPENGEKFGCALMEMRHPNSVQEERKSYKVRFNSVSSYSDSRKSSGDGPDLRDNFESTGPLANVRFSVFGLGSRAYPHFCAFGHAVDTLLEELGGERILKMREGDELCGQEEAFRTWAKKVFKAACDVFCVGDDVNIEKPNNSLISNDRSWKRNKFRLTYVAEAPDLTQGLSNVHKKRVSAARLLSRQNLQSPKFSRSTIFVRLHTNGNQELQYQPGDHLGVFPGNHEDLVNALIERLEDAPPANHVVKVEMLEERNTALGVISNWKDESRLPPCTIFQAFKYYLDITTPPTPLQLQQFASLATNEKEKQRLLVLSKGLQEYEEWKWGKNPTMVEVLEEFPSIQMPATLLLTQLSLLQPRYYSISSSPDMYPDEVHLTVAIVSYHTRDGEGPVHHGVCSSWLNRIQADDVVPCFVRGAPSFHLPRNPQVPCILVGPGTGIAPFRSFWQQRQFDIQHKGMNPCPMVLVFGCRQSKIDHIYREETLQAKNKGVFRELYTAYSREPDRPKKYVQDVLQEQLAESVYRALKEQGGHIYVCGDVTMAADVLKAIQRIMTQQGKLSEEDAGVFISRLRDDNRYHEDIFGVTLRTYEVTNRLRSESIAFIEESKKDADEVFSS

| pKi [1] | pKd [2] | pIC50 [3] | pIC50 [6] | Compound | inhibition [4] | inhibition [5] |
| --- | --- | --- | --- | --- | --- | --- |
| 2.44 | – | – | – | Nc1ncc[nH]1 | – | – |
| 5.40 | 5.70 | 3.32 | 3.87 | Nc1nccn1CCC[C@H](N)C(=O)O | Active | Active |
| 3.30 | – | – | – | N[C@@H](CCCNc1ncc[nH]1)C(=O)O | – | – |
